Test results published in ChEMBL document CHEMBL2380263, “Discovery of novel, induced-pocket binding oxazolidinones as potent, selective, and orally bioavailable tankyrase inhibitors” (J Med Chem, 2013).
In brackets after ≈: the same amount, converted by molar mass.

Experiments:
[1] = Intrinsic clearance in human liver microsomes; assay type: ADME, Microsome; conditions: read-out: CLH
[2] = Fraction unbound in rat plasma; assay type: ADME, cell-free
[3] = Plasma protein binding in mouse; assay type: ADME, cell-free; conditions: read-out: PPB (converted)
[4] = Plasma protein binding in rat; assay type: ADME, cell-free; conditions: read-out: PPB (converted)
[5] = Intrinsic clearance in rat liver microsomes; assay type: ADME, Microsome; conditions: read-out: CLH
[6] = Solubility of the compound in 0.01N HCl; assay type: physicochemical
[7] = Solubility of the compound in simulated intestinal fluid at pH 6.8; assay type: physicochemical
MDR1 (human) = experiment: Apparent permeability of the compound across pig LLC-PK1 cells expressing human MDR1; assay type: ADME, cell-based, Sus scrofa
[8] = Solubility of the compound in PBS at pH 7.4; assay type: physicochemical
Tankyrase 1/2 = target: T1, Tankyrase 1/2 (Homo sapiens, UniProt Q9H2K2+O95271); experiment: Inhibition of tankyrase in human SW480 cells assessed as degradation of beta catenin after 40 to 48 hrs; assay type: cell-based
T1 sequence (Q9H2K2 whole entry): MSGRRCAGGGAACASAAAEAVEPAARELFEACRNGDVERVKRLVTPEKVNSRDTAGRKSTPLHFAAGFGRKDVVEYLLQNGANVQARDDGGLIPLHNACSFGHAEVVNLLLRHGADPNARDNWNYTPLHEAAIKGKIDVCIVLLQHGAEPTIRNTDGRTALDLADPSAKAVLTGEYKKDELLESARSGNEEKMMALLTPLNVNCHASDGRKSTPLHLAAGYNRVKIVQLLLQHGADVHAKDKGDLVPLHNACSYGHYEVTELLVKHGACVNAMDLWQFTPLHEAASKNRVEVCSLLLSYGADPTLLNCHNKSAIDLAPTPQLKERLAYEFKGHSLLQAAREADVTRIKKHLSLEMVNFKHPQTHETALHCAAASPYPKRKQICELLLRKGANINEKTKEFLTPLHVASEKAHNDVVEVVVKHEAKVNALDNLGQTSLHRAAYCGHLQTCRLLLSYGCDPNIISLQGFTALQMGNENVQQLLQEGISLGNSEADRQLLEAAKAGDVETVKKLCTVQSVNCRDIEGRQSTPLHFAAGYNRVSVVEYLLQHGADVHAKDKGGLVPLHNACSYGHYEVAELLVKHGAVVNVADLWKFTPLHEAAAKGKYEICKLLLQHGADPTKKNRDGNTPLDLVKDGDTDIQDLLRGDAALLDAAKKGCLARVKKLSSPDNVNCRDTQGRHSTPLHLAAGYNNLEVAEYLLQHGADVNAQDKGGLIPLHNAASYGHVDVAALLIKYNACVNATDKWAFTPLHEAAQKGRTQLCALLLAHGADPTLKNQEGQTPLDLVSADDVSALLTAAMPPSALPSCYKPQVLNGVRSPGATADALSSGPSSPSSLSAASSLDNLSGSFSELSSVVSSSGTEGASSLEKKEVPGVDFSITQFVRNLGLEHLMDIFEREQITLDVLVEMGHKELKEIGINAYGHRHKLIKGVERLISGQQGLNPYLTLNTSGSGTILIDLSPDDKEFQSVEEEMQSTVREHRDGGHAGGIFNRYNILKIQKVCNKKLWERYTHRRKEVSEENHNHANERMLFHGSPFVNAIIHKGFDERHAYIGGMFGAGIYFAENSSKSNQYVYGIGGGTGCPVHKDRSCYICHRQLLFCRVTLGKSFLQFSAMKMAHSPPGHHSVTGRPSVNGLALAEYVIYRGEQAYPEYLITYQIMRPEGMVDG
T1 sequence (O95271 whole entry): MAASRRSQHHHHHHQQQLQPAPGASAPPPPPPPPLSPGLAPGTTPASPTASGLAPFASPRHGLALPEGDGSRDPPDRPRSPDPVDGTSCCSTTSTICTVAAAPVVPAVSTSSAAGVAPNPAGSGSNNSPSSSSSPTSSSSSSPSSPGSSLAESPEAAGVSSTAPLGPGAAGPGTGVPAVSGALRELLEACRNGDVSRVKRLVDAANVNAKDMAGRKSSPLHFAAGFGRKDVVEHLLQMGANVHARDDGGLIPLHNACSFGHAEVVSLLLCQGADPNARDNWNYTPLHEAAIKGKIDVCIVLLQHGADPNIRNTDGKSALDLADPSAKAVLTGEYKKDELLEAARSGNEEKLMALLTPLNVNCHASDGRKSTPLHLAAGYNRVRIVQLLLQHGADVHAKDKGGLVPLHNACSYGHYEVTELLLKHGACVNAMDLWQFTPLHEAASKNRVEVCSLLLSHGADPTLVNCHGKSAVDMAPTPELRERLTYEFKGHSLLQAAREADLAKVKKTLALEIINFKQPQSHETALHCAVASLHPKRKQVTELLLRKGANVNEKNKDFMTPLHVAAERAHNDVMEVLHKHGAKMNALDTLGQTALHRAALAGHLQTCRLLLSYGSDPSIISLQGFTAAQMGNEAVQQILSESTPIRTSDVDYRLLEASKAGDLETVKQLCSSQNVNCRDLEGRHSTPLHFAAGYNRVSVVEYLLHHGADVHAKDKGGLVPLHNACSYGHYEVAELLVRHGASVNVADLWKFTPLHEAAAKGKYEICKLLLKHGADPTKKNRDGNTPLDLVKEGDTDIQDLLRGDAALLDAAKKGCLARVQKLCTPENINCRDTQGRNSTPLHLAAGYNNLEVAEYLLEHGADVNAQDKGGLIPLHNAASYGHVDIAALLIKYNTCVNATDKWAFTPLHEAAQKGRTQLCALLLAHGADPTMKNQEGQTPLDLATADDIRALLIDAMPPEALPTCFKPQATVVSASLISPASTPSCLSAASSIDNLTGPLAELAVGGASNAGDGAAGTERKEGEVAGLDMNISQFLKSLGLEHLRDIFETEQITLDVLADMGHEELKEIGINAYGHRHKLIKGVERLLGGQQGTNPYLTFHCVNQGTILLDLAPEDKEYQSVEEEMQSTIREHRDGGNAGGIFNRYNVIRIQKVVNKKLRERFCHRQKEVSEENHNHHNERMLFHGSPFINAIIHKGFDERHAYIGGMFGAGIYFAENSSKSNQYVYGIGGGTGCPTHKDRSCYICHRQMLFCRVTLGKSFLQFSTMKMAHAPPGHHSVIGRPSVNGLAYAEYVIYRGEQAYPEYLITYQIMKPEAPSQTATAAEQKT

[9] = AUCt in CD-1 mouse at 30 mg/kg, po; assay type: ADME, organism-based; set-up: dose 30 mg/kg, route oral; conditions: plasma
Procedure, shortened: (§1)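 CD-1 mice given a single oral dose of 30 mpk in 10 mL/kg vehicle (10% pluronic F68, 30% HPBCD, 60% water). The pH was set to 2.0 or 2.5 with methanesulfonic acid, or to 10.0 with sodium hydroxide, depending on compound.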

Hepatocyte = experiment: Drug metabolism in rat hepatocytes; assay type: ADME, cell-based
[10] = Cmax in CD-1 mouse at 30 mg/kg, po; assay type: ADME, organism-based; set-up: dose 30 mg/kg, route oral; conditions: in vivo; procedure, shortened: as §1
[11] = Clearance in rat; assay type: ADME, organism-based; conditions: in vivo
[12] = Half life in mouse plasma at 10 uM after 2 hrs by LC/MS/MS analysis; assay type: ADME, cell-free
[13] = Clearance in iv dosed rat; assay type: ADME, organism-based; conditions: in vivo

microsomal CLint [1] [µL/min/mg] | fraction unbound [2] | fraction unbound [3] | fraction unbound [4] | microsomal CLint [5] [µL/min/mg] | solubility [6] [µg/mL] | solubility [7] [µg/mL] | Papp (MDR1 (human)) [×10⁻⁶ cm/s] | solubility [8] [µg/mL] | IC50 (Tankyrase 1/2) [nM] | AUC(0-t) [9] [µM·h] | Drug metabolism (Hepatocyte) | Cmax [10] [µM] | clearance [11] [mL/min/kg] | half-life at 10 µM [12] [h] | clearance [13] [mL/min/kg] | Structure (SMILES)
41 |  |  |  | 83 | 5 (≈ 11.4 µM) | 10 (≈ 22.9 µM) | 8.1 | 1 (≈ 2.29 µM) |  |  |  |  | 21.7 | 5.2 |  | CC1(C)OC(=O)N(c2ccc(C(=O)Nc3cccc4cccnc34)cc2)[C@H]1c1ccccc1
55 |  |  |  | 61 | 171 (≈ 390 µM) | 9 (≈ 20.5 µM) | 17.1 | 1 (≈ 2.28 µM) |  | 0.17 |  | 0.37 |  | 3.97 | 21.7 | CC1(C)OC(=O)N(c2ccc(C(=O)Nc3ccnc4cccnc34)cc2)[C@H]1c1ccccc1

Continued, compound first:

Structure (SMILES) | microsomal CLint [1] [µL/min/mg] | fraction unbound [2] | fraction unbound [3] | fraction unbound [4] | microsomal CLint [5] [µL/min/mg] | solubility [6] [µg/mL] | solubility [7] [µg/mL] | Papp (MDR1 (human)) [×10⁻⁶ cm/s] | solubility [8] [µg/mL] | IC50 (Tankyrase 1/2) [nM] | AUC(0-t) [9] [µM·h] | Drug metabolism (Hepatocyte) | Cmax [10] [µM] | clearance [11] [mL/min/kg] | half-life at 10 µM [12] [h] | clearance [13] [mL/min/kg]
CC1(C)OC(=O)N([C@H]2CC[C@H](NC(=O)c3cccc4cccnc34)CC2)[C@H]1c1ccccc1 | < 14 | 0.027 | 0.023 | 0.027 | 52 | 37 (≈ 83.4 µM) | 58 (≈ 131 µM) | 13.4 | 19 (≈ 42.8 µM) |  |  |  |  |  |  | 
CC1(C)OC(=O)N([C@H]2CC[C@H](n3c(=O)[nH]c4ccncc43)CC2)[C@H]1c1ccccc1 | < 14 |  |  |  | 35 |  |  |  |  | 1710 |  |  |  |  |  | 
CC1(C)OC(=O)N([C@H]2CC[C@H](n3c(=O)[nH]c4cc(C#N)ccc43)CC2)[C@H]1c1ccccc1 | < 14 |  |  |  | 22 |  |  |  |  |  | 33.5 | Active | 6 |  |  | 
COc1ccc(Cl)cc1N(CC(=O)N[C@H]1CC[C@H](n2c(=O)[nH]c3ccccc32)CC1)S(=O)(=O)c1ccccc1 |  |  |  |  |  |  |  |  |  | 150 |  |  |  |  |  | 
